ABHD4 inh – inhibitors of mouse ABHD4 | AID 720543 | purified mABHD4, FP-Rh probe fluorescence polarization | inhibition, % at 8.92 µM | actives 0.54% (n = 370,000);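 active = inhibition exceeding the mean over every tested compound plus 3 SD, cut at about 30% in these data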;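 note: 0% = plate median of compound wells and 100% = S159A mutant with DMSO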
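Test system: mABHD4 protein; Read-out basis: % inhibition; Incubation: 45 min + 60 min at 25 °C; Repeats: single replicate; Technique: fluorescence polarization with parallel and perpendicular emission, 525/598 nm; Compound: 8.92 µM, single dose; Benchmarks: full inhibition S159A mutant plus DMSO, zero as sample-well median.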
Tn7 DDE FP – disrupts Tn7 cyclic peptide binding to fibrin D-Dimer-E complex; P02675; FP displacement of FITC-Tn7 peptide from fibrin DD(E); 0% = median of compound wells per plate; inhibition, % at 8.3 µM; actives 0.13% (n = 370,000);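 active = inhibition above the mean of compounds falling within the control limits plus 3 SD of them, cut at about 14% in these data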;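 note: 0% = plate median of compound wells and 100% = 10 µM Aha-Tn7 peptide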
Target sequence (P02675 whole entry, looked up): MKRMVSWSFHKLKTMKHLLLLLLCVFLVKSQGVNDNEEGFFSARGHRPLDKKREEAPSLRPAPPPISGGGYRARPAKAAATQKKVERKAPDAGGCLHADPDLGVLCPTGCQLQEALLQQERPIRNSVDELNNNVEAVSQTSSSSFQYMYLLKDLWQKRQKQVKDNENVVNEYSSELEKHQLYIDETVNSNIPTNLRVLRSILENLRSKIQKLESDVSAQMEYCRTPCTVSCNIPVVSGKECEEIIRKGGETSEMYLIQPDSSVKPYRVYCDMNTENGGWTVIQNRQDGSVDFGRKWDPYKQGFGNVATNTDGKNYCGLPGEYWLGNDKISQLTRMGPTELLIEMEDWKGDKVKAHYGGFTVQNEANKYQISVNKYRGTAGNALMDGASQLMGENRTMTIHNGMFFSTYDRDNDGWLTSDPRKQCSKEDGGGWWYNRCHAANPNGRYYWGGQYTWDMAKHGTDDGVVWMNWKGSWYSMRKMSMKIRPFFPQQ
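Assay system: Human clot-derived fibrin DD(E) complex | Buffer or medium: Tris/NaCl/CaCl2 buffer, pH 7.8 | Repeats: One replicate per compound | Benchmarks: Aha-Tn7 high control | Measure: % inhibition scaled between sample-field median and high-control FP | Schedule: 10 min plus 3 h, room temperature | Signal: Fluorescence polarization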
TCR-CD3 inh – human TCR-CD3 binding inhibition. TAMRA-labeled TCR probe fluorescence, biochemical. inhibition, % at 9.4 µM. actives 0.37% (n = 360,000); in the data active = inhibition above about 19%;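 note: recombinant mutant TCR 2C K166C tagged with TAMRA read by polarization; 0% = receptor in buffer alone and 100% = receptor with positive control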
HTRA1 inh – inhibitors of human serine peptidase HTRA1 | Q92743 | recombinant HTRA1, FP-rhodamine activity-based probe, fluorescence polarization | inhibition, % at 5.96 µM | actives 0.5% (n = 340,000) | AID 504803; in the data active = inhibition above about 36%;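 note: 0% = enzyme with DMSO and 100% = wells lacking enzyme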
SIAE inh – inhibitors of human sialic acid acetylesterase SIAE; Q9HAT2; SIAE FP-Rh probe binding, fluorescence polarization; inhibition, % at 9.66 µM; actives 0.69% (n = 370,000);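 active = inhibition above a cutoff: mean of compounds within the control limits plus 3 SD of those, cut at about 17% in these data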;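 note: 0% = plate median of compound wells and 100% = probe without SIAE protein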
DDE Tn6 FP inh – DD(E)-Tn6 binding inhibition, primary FP screen; P02675; Fibrin DD(E) TRITC-Tn6 fluorescence polarization displacement; inhibition, % at 8.3 µM; actives 0.21% (n = 370,000); AID 720509;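 active = inhibition above a per-campaign cutoff: mean of compounds within control limits plus 3 SD, cut at about 15% in these data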;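 note: 0% = median of all compound wells on the plate and 100% = blocking peptide control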
SIAE inh conf – human SIAE inhibition, confirmation | SIAE FP-Rh activity-based probe, fluorescence polarization | shares compounds with SIAE inh | actives 13% (n = 2,300) | inhibition, % at 9.66 µM;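 active = mean inhibition of the replicates above the hit cutoff set in the primary screen, cut at about 17% in these data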;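 note: 0% = SIAE with DMSO and probe and 100% = probe without SIAE; inhibitors lower polarization as more probe stays unbound to SIAE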
An asterisk follows results filed as active; / = no result shown. The list is not random: actives were taken first. Their share in the collection is about 1.8%.

SMILES	ABHD4 inh	Tn7 DDE FP	TCR-CD3 inh	HTRA1 inh	SIAE inh	DDE Tn6 FP inh	SIAE inh conf
O=C1CCCC(O)=C1N=Nc1c(Cl)cc(Cl)cc1Cl	24	-5	6	16	21*	14	5
Cc1nc(SCC(=O)N2CCN(C(=O)c3cccs3)CC2)c2c(C)c(C)sc2n1	-3	-5	-10	2	17*	2	0
CCOC(=O)N1CCN(Cc2c(F)cccc2Cl)CC1	11	4	1	0	18*	-1	3
CC(=O)c1ccc(N2Cc3ccccc3/C2=N\C(=O)Nc2ccccc2)cc1	6	-7	5	-4	26*	2	2
COC(=O)C1CCN(C(=O)/C=C/c2ccc3c(c2)OCO3)CC1	-4	2	-4	-8	6	5	/
CC1=CC(C)(C)N2C(=O)C3(NCCc4c3[nH]c3ccccc43)c3cccc1c32 (stereo not drawn)	3	1	-7	-12	18*	-5	4
COc1ccc2c(ccc[n+]2CC(=O)c2ccccc2)c1	4	5	4	7	1	5	/
C1CC(=NN=C2CCSCC2)CCS1	0	2	-1	5	-1	1	/
CC(=O)Nc1ccc2nc(-c3cccs3)[nH]c2c1	7	5	-5	-4	-6	-2	/
Cc1cccc(C(=O)NCC(=O)NCC(c2ccco2)N2CCCCC2)c1 (stereo not drawn)	0	-6	-2	-8	18*	-7	1
CC1(C(=O)Nc2ccccc2)CCN1C(=O)CCc1ccc(Cl)cc1Cl (stereo not drawn)	-3	7	-5	/	19*	10	-1
O=C(CCC(=O)N(CC(=O)NC1CCCC1)c1cccc(F)c1)Nc1nccs1	4	1	5	4	18*	-3	-2
O=C(O)c1ccc(Cl)cc1Nc1nc2cc(Cl)ccc2o1	-26	0	-7	-58	-4	-9	/
COc1ccc(CCC(=O)Nc2nccs2)cc1OC	2	-3	4	0	-14	-3	/
Cc1ccc2nc(NNC(=O)c3ccc4c(c3)OCCO4)sc2c1	14	0	-7	11	6	-1	/
Nc1nc2cc3c(cc2cc1C(=O)NCCc1c[nH]c2ccccc12)OCO3	8	1	-5	/	11	-11	/
COc1ccc2ccccc2c1/C=N\NC(=O)c1cccnc1	-5	5	1	/	-12	6	/
COc1ccc(NC(=O)n2ncc3c(C)cccc32)cc1OC	-3	7	-1	-9	17*	-1	-2
Cn1cc(S(=O)(=O)N2CCOCC2)cc1C(=O)NCc1ccccc1Cl	3	-1	1	-1	1	-5	/
CCN(c1nc(C)cc(OC)n1)S(=O)(=O)c1ccccc1	-3	-4	7	1	18*	-5	4
CCNC(=O)C[C@H]1CC[C@H]2[C@@H](COc3ccc(NC(=O)Nc4ccccc4)cc3C(=O)N2C)O1	7	6	/	/	-1	4	/
CCCCNC(=O)C[C@@H]1C[C@@]2(C(=O)OC)CCCCC=C2N(Cc2ccccc2)C1=O	0	1	3	/	22*	-1	0
CN(C)c1cccc2c(S(=O)(=O)NC(=O)[C@H]3O[C@@H](n4ccc(=O)[nH]c4=O)[C@H](O)[C@@H]3O)cccc12	-5	5	9	/	36*	5	46*
O=c1cc(-c2ccc(O)cc2)oc2cc(O)cc(O)c12	-25	-2	2	-9	-7	-16	/
Cc1ccc(OCC(=O)OCc2nc3scc(-c4ccccc4)c3c(=O)[nH]2)cc1C	-1	-6	8	-6	18*	2	-6
COc1ccc(Nc2nc(N)c([N+](=O)[O-])c(NCc3ccccc3)n2)cc1	-2	-3	3	-1	24*	-2	5
Cc1ccc(Cl)cc1NC(=O)CN1C(=O)NC2(CCCCCC2)C1=O	8	1	19	-7	45*	7	2

Compound activity deposited in PubChem by The Scripps Research Institute Molecular Screening Center.
